Results taken from ChEMBL document CHEMBL1130667, “Discovery of an imidazopyridine-containing 1,4-benzodiazepine nonpeptide vitronectin receptor (alpha v beta 3) antagonist with efficacy in a restenosis model” (Bioorg Med Chem Lett, 1998).

Tests used:
[1] = system: HEK293; assay: Antagonistic activity was measured by the adhesion of HEK 293 cells transfected with human alphaV-beta3 to vitronectin-coated plates; type: functional, cell-based
Method in brief: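 HEK 293 cells transfected with human αvβ3 are allowed to adhere to vitronectin-coated plates. IC50 comes from two experiments run in triplicate, with an internal reference standard included.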

[2] = target: Integrin alpha-V/beta-3 (Homo sapiens, UniProt P05106+P06756); assay: Antagonistic activity for human vitronectin receptor (alphaV-beta3) from platelets; type: functional
Method in brief: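 Competitive binding to human αvβ3 purified from platelets; a tritiated RGD peptide is the displaced ligand. Ki values are the means of two to three separate experiments, with typical assay variability of ±10%.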

[3] = Biological half-life measured in plasma of rat; 22-25; type: ADME, organism-based
[4] = (§1) Plasma clearance was measured in rat; type: ADME, organism-based; conditions: plasma
[5] = species: Rattus norvegicus; assay: as §1; type: ADME, organism-based; conditions: in vivo
[6] = Bioavailability was measured in rat after oral administration; 2-4; type: ADME, organism-based; conditions: in vivo, read-out: Bioavailabiility
[7] = species: Rattus norvegicus; assay: Compound was measured for in vitro efficacy in blocking vitronectin-induced migration of rat aortic smooth muscle cells (RASMC); type: functional, cell-based
[8] = Biological half-life measured in plasma of rat; 9-16; type: ADME, organism-based
[9] = Bioavailability was measured in rat after oral administration; 3-7; type: ADME, organism-based; conditions: in vivo, read-out: Bioavailabiility
[10] = species: Rattus norvegicus; assay: Maximum plasma concentration of compound was measured in rat; type: ADME, organism-based; conditions: in vivo
[11] = Biological half-life measured in plasma of rat; type: ADME, organism-based
[12] = Oral bioavailability in rat; type: ADME, organism-based; conditions: in vivo

Sequence of Integrin alpha-V/beta-3 (P05106 27-788 limits assumed): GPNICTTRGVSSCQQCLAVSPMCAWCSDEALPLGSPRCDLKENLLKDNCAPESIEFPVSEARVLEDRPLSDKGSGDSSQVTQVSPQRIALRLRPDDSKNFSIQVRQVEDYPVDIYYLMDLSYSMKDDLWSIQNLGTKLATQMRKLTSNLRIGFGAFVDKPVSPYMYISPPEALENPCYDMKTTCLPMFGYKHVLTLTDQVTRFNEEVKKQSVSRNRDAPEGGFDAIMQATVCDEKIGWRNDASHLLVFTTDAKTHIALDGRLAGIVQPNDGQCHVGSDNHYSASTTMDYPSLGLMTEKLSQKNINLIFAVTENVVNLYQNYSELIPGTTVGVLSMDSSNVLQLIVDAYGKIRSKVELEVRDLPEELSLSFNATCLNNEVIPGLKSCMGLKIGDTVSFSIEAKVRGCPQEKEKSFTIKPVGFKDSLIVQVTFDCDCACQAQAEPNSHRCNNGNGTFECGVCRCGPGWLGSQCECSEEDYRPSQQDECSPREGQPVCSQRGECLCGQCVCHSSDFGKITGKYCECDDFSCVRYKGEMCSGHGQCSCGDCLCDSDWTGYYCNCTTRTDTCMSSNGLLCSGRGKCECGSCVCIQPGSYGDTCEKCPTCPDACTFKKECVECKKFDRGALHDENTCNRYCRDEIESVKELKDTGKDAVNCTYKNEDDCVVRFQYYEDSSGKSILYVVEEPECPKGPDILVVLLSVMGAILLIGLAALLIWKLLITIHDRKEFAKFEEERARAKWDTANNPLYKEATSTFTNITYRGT
Sequence of Integrin alpha-V/beta-3 (P06756 31-889 limits assumed): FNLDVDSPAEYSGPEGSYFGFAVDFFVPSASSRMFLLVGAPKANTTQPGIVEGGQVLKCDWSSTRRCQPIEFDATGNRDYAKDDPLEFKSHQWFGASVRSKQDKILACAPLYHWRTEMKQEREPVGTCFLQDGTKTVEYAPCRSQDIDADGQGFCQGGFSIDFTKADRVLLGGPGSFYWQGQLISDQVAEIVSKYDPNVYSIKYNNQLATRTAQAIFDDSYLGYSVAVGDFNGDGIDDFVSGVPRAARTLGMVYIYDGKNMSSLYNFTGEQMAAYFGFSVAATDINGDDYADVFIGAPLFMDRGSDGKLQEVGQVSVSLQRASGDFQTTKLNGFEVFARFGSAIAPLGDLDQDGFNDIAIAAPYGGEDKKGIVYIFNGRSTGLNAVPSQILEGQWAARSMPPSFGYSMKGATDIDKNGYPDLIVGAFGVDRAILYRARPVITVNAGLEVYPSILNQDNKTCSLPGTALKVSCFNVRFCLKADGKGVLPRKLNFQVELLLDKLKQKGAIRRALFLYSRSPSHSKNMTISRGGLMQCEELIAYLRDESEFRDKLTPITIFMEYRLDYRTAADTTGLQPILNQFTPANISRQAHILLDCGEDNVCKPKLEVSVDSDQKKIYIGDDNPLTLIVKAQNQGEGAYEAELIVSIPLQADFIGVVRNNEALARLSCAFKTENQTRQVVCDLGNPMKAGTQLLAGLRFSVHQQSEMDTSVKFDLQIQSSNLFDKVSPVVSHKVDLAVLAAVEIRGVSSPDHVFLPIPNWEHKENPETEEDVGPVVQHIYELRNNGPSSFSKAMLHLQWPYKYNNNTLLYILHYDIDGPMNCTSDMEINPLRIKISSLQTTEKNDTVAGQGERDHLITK
Sequence of Integrin alpha-V/beta-3 (P06756 891-1048 limits assumed): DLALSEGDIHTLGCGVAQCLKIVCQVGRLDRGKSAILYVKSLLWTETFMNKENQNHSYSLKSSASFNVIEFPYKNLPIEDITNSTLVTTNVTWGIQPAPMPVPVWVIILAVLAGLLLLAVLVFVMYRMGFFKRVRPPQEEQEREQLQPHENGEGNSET

| Compound | Ki [2] [nM] | clearance [4] [mL/min/kg] | IC50 [7] [nM] | IC50 [1] [nM] | further results |
| --- | --- | --- | --- | --- | --- |
| COCCN1Cc2cc(C(=O)NCc3nc4ccc(C)[nH]c-4n3)ccc2N[C@@H](CC(=O)O)C1=O (racemic) | 50 |  |  | 10000 |  |
| CN(Cc1nc2ccccc2[nH]1)C(=O)c1ccc2c(c1)CN(C)C(=O)[C@H](CC(=O)O)N2 |  | 35 | 370 |  | half-life [8]: 16 min; bioavailability [9]: 7%; Cmax [10]: 819 ng/mL |
| CN(Cc1nc2cc[nH]nc-2n1)C(=O)c1ccc2c(c1)CN(C)C(=O)[C@H](CC(=O)O)N2 (racemic) | 19 |  |  | 1500 |  |
| Cc1ccc2[nH]c(CNC(=O)c3ccc4c(c3)CNC(=O)[C@H](CC(=O)O)N4)nc2n1 (racemic) | 90 |  |  | 20000 |  |
| Cc1ccc2[nH]c(CNC(=O)c3ccc4c(c3)CN(Cc3ccccc3)C(=O)[C@H](CC(=O)O)N4)nc2n1 (racemic) | 60 |  |  |  |  |
| CN(Cc1nc2ncncc2[nH]1)C(=O)c1ccc2c(c1)CN(C)C(=O)[C@H](CC(=O)O)N2 | 23 |  |  | 5000 |  |
| Cc1cc(C)c2[nH]c(CN(C)C(=O)c3ccc4c(c3)CN(C)C(=O)[C@H](CC(=O)O)N4)nc2n1 | 710 |  |  |  |  |
| Cc1ccc2nc(CNC(=O)c3ccc4c(c3)CN(C)C(=O)[C@H](CC(=O)O)N4)nc-2[nH]1 | 45 | 1.8 | 1600 | 9000 | half-life [11]: 92 min; bioavailability [12]: 8% |

The remaining compounds from weak to strong by Ki [2], led by results:

| Ki [2] [nM] | clearance [4] [mL/min/kg] | IC50 [7] [nM] | Compound | IC50 [1] [nM] | further results |
| --- | --- | --- | --- | --- | --- |
| 13 |  |  | Cc1ccc2nc(CN(C)C(=O)c3ccc4c(c3)CN(Cc3ccccc3)C(=O)[C@H](CC(=O)O)N4)nc-2[nH]1 (racemic) | 160 |  |
| 10 |  |  | Cc1ccc2nc(CN(C)C(=O)c3ccc4c(c3)CNC(=O)[C@H](CC(=O)O)N4)nc-2[nH]1 | 2500 |  |
| 4 |  |  | CC(C)N1Cc2cc(C(=O)N(C)Cc3nc4ncccc4[nH]3)ccc2N[C@@H](CC(=O)O)C1=O (racemic) | 2000 |  |
| 3 |  |  | CN(Cc1nc2ccc[nH]c-2n1)C(=O)c1ccc2c(c1)CN(C)C(=O)[C@H](CC(=O)O)N2 | 270 |  |
| 3 | 17 | 170 | Cc1ccc2[nH]c(CN(C)C(=O)c3ccc4c(c3)CN(C)C(=O)[C@H](CC(=O)O)N4)nc2n1 | 450 | half-life [3]: 25 min; clearance [5]: 19 mL/min/kg; bioavailability [6]: 4% |
| 2.5 | 31 | 230 | COCCN1Cc2cc(C(=O)N(C)Cc3nc4ncccc4[nH]3)ccc2N[C@@H](CC(=O)O)C1=O (racemic) | 500 | half-life [11]: 25 min; bioavailability [12]: 4%; Cmax [10]: 692 ng/mL |
| 2.5 | 55 | 470 | CN(Cc1nc2ccc[nH]c-2n1)C(=O)c1ccc2c(c1)CN(CCC(C)(C)C)C(=O)[C@H](CC(=O)O)N2 (racemic) | 250 | half-life [11]: 14 min; bioavailability [12]: < 1%; Cmax [10]: 555 ng/mL |
